Results taken from ChEMBL document CHEMBL5131379 (J Med Chem, 2021).
Each block holds one compound with its values, some of them ahead of it. Calls of active or inactive are those of the source. The rule behind the calls is not given here.

Columns and labels:
in vitro = settings: human, MRC9 cells
[1] = biological target: T1, Protein deacetylase HDAC6 (Homo sapiens) (UniProt Q9UBN7); test: Binding affinity to HDAC6 (unknown origin) assessed as residence time
T1 sequence (whole entry): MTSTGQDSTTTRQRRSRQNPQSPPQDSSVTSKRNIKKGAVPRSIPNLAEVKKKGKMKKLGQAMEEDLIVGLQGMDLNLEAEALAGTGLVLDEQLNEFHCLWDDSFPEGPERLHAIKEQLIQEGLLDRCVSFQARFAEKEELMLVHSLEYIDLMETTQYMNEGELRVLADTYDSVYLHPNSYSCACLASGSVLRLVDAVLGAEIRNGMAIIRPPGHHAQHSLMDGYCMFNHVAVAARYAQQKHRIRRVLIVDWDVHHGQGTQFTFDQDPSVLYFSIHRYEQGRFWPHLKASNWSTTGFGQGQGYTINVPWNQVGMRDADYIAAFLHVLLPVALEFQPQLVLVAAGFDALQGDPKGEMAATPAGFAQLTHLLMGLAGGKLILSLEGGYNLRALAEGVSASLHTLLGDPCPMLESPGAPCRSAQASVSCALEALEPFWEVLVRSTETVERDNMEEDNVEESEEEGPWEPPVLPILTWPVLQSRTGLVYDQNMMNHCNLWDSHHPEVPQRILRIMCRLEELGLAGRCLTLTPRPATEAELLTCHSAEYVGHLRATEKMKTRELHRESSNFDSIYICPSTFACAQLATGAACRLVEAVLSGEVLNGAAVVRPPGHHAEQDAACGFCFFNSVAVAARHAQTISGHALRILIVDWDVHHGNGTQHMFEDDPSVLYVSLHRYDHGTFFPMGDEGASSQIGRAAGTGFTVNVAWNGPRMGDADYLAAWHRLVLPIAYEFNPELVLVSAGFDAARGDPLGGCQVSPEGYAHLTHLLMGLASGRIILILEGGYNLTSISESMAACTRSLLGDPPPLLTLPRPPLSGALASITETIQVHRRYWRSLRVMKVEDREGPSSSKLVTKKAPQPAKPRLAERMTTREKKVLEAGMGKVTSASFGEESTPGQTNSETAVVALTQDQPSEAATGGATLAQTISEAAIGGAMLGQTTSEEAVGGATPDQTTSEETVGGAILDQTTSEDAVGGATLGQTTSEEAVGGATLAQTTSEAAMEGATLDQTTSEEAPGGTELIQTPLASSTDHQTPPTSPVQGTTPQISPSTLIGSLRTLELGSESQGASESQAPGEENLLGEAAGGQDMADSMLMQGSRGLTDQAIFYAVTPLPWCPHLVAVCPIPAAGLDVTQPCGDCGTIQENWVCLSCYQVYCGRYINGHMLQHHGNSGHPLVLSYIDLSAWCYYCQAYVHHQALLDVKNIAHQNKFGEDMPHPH

MV4-11 [2] = test: Induction of apoptosis in human MV4-11 cells assessed as late apoptotic cells at 2 uM measured after 18 hrs by Annexin V-FITC/propidium iodide staining based FACS flow cytometry (reference value: 7.49%); assay type: functional
MV4-11 [3] = test: Induction of apoptosis in human MV4-11 cells at 0.5 uM assessed as increase in cleaved PARP-1 level measured after 6 hrs by Western blot analysis; assay type: functional, cell-based
Outline: (§1)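 Protein was measured by BCA and run on a 4–20% SDS gel, then transferred to nitrocellulose and blocked in 5% milk. Primary antibodies were incubated overnight at 4 °C, with HSC70 as loading control. HRP secondaries were used with ECL detection.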

MV4-11 [4] = test: Induction of apoptosis in human MV4-11 cells assessed as viable cells at 0.25 uM measured after 18 hrs by Annexin V-FITC/propidium iodide staining based FACS flow cytometry (reference value: 83.23%); assay type: functional; settings: read-out: Activity
MV4-11 [5] = test: Induction of apoptosis in human MV4-11 cells assessed as early apoptotic cells at 0.25 uM measured after 18 hrs by Annexin V-FITC/propidium iodide staining based FACS flow cytometry (reference value: 2.23%); assay type: functional
MV4-11 [6] = test: Induction of apoptosis in human MV4-11 cells assessed as early apoptotic cells at 2 uM measured after 18 hrs by Annexin V-FITC/propidium iodide staining based FACS flow cytometry (reference value: 2.23%); assay type: functional
MV4-11 [7] = test: Induction of apoptosis in human MV4-11 cells assessed as viable cells at 2 uM measured after 18 hrs by Annexin V-FITC/propidium iodide staining based FACS flow cytometry (reference value: 83.23%); assay type: functional; settings: read-out: Activity
MV4-11 [8] = test: Induction of apoptosis in human MV4-11 cells assessed as late apoptotic cells at 1 uM measured after 18 hrs by Annexin V-FITC/propidium iodide staining based FACS flow cytometry (reference value: 7.49%); assay type: functional
MV4-11 [9] = test: Induction of apoptosis in human MV4-11 cells assessed as viable cells at 4 uM measured after 18 hrs by Annexin V-FITC/propidium iodide staining based FACS flow cytometry (reference value: 83.23%); assay type: functional; settings: read-out: Activity
MV4-11 [10] = test: Induction of apoptosis in human MV4-11 cells at 0.5 uM assessed as increase in cleaved caspase-3 level measured after 6 hrs by Western blot analysis
[11] = biological target: T1, Protein deacetylase HDAC6 (Homo sapiens); test: Inhibition of HDAC6 in human MV4-11 cells assessed as increase in acetylated alpha-tubulin incubated for 6 hrs by Western blot analysis; assay type: cell-based
Outline: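 Protein quantified by BCA, run on 4–20% SDS gel, blotted to nitrocellulose. Probed overnight at 4 °C for acetylated α-tubulin and acetylated H3 (Lys18), HSC70 as loading control. HRP secondaries, ECL detection.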

MV4-11 [12] = test: Induction of apoptosis in human MV4-11 cells assessed as late apoptotic cells at 0.25 uM measured after 18 hrs by Annexin V-FITC/propidium iodide staining based FACS flow cytometry (reference value: 7.49%); assay type: functional
MV4-11 [13] = test: Induction of apoptosis in human MV4-11 cells assessed as viable cells at 0.5 uM measured after 18 hrs by Annexin V-FITC/propidium iodide staining based FACS flow cytometry (reference value: 83.23%); assay type: functional; settings: read-out: Activity
MV4-11 [14] = test: Induction of apoptosis in human MV4-11 cells assessed as late apoptotic cells at 4 uM measured after 18 hrs by Annexin V-FITC/propidium iodide staining based FACS flow cytometry (reference value: 7.49%); assay type: functional
MV4-11 [15] = test: Induction of apoptosis in human MV4-11 cells assessed as early apoptotic cells at 0.5 uM measured after 18 hrs by Annexin V-FITC/propidium iodide staining based FACS flow cytometry (reference value: 2.23%); assay type: functional
MV4-11 [16] = test: Induction of apoptosis in human MV4-11 cells assessed as late apoptotic cells at 0.5 uM measured after 18 hrs by Annexin V-FITC/propidium iodide staining based FACS flow cytometry (reference value: 7.49%); assay type: functional
MV4-11 [17] = test: Induction of apoptosis in human MV4-11 cells assessed as early apoptotic cells at 4 uM measured after 18 hrs by Annexin V-FITC/propidium iodide staining based FACS flow cytometry (reference value: 2.23%); assay type: functional
[18] = biological target: T1, Protein deacetylase HDAC6 (Homo sapiens); test: Inhibition of HDAC6 in human HeLa cells assessed as increase in acetylated alpha tubulin level incubated for 6 hrs by immunofluorescent assay; assay type: cell-based
Outline: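 HeLa cells (DMEM, 10% FBS, 37 °C, 5% CO2) seeded subconfluent; inhibitor added after 24 h, increasing doses for 6 h. Fixed in 4% formaldehyde, permeabilised with 1% Triton X-100, blocked in 5% BSA. Stained for acetylated α-tubulin and acetylated histone H3 (Lys18), DAPI counterstain. Intensity from imaging, n = 3, two-way ANOVA with Tukey test.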

MV4-11 [19] = test: Induction of apoptosis in human MV4-11 cells assessed as early apoptotic cells at 1 uM measured after 18 hrs by Annexin V-FITC/propidium iodide staining based FACS flow cytometry (reference value: 2.23%); assay type: functional
MV4-11 [20] = test: Induction of apoptosis in human MV4-11 cells at 0.5 uM assessed as increase in cleaved caspase-3 level measured after 6 hrs by Western blot analysis; assay type: functional, cell-based
Outline: as §1

[21] = biological target: Histone deacetylase 1 (Homo sapiens) (UniProt Q13547); test: Inhibition of HDAC1 in human MV4-11 cells assessed as acetylation of histone H3 incubated for 6 hrs by Western blot analysis; assay type: cell-based
Outline: as §1

[22] = Cytotoxicity against human MRC9 cells assessed as reduction in cell growth incubated for 72 hrs by Cell titer-blue assay; assay type: toxicity, cell-based

Sequence of Histone deacetylase 1 (Homo sapiens) (Q13547 whole entry): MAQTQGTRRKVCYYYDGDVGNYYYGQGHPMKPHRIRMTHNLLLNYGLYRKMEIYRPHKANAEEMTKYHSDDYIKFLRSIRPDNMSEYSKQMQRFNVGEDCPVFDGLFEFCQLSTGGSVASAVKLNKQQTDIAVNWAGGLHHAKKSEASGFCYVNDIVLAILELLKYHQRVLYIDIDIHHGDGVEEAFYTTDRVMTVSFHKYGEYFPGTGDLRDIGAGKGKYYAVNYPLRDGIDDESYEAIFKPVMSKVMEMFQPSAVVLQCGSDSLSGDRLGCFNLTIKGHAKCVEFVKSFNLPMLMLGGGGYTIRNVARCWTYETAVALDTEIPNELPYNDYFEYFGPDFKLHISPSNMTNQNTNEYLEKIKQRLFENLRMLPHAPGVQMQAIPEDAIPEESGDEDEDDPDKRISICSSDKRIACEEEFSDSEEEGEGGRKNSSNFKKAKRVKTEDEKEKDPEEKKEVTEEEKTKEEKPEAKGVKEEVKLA

Structure (SMILES): O=C(CCCCCCNC(=O)c1cnc(N(c2ccccc2)c2ccccc2)nc1)NO [RICOLINOSTAT]
IC50 at 72 h (in vitro): > 20 µM

Structure (SMILES): O=C(NO)c1ccc(CNS(=O)(=O)c2c(F)c(F)c(F)c(F)c2F)cc1
IC50 at 72 h (in vitro): > 25 µM

Structure (SMILES): O=C(NO)c1ccc(CN(C2CC2)S(=O)(=O)c2c(F)cc(F)c(Cl)c2F)cc1
IC50 at 72 h (in vitro): > 20 µM

Structure (SMILES): O=C(NO)c1ccc(CN(C2CC2)S(=O)(=O)c2cc(F)c(F)c(F)c2F)cc1
TIME [1]: 0.386 h
Activity (MV4-11 [2]): 19.6%
Activity (MV4-11 [3]): Active
IC50 at 72 h (in vitro): > 20 µM
viability at 0.25 µM (MV4-11 [4]): 70.6%
Activity (MV4-11 [5]): 6.73%
Activity (MV4-11 [6]): 24.39%
viability at 2 µM (MV4-11 [7]): 8.34%
Activity (MV4-11 [8]): 22.3%
viability at 4 µM (MV4-11 [9]): 7.61%
Activity (MV4-11 [10]): Active
inhibition [11]: Active
Activity (MV4-11 [12]): 13.93%
viability at 0.5 µM (MV4-11 [13]): 49.5%
Activity (MV4-11 [14]): 19.18%
Activity (MV4-11 [15]): 15.26%
Activity (MV4-11 [16]): 17.58%
Activity (MV4-11 [17]): 24.37%
inhibition [18]: Active
Activity (MV4-11 [19]): 18.12%
Activity (MV4-11 [20]): Active

Structure (SMILES): O=C(NO)c1ccc(CNC(=O)c2c(F)c(F)c(F)c(F)c2F)cc1
IC50 at 72 h (in vitro): > 50 µM

Structure (SMILES): O=C(NO)c1ccc(CN(C2CC2)S(=O)(=O)c2ccc(F)cc2)cc1
IC50 at 72 h (in vitro): > 50 µM

Structure (SMILES): O=C(NO)c1ccc(CN(C2CC2)S(=O)(=O)c2c(F)cc(F)cc2F)cc1
IC50 at 72 h (in vitro): > 20 µM

Structure (SMILES): O=C(NO)c1ccc(CN(C2CC2)S(=O)(=O)c2cc(F)c(F)c(F)c2)cc1
IC50 at 72 h (in vitro): > 25 µM

Structure (SMILES): O=C(CCCCCCNC(=O)c1cnc(N(c2ccccc2)c2ccccc2Cl)nc1)NO [CITARINOSTAT]
inhibition [21]: Active
IC50 at 72 h (in vitro): > 30 µM
inhibition [11]: Active
IC50 at 72 h [22]: > 30 µM

Next, values leading:

IC50 at 72 h (in vitro): > 30 µM
Structure (SMILES): O=C(NO)c1ccc(CN(C2CC2)S(=O)(=O)c2c(F)c(F)c(Cl)c(F)c2F)cc1

IC50 at 72 h (in vitro): > 20 µM
Structure (SMILES): O=C(NO)c1ccc(CN(C2CC2)S(=O)(=O)c2c(F)c(F)c(F)c(F)c2F)cc1

IC50 at 72 h (in vitro): > 50 µM
Structure (SMILES): O=C(NO)c1cccc(CN(C2CC2)S(=O)(=O)c2c(F)c(F)c(F)c(F)c2F)c1

IC50 at 72 h (in vitro): > 15 µM
Structure (SMILES): O=C(NO)c1ccc(CN(C2CC2)S(=O)(=O)c2c(F)c(F)cc(F)c2F)cc1

IC50 at 72 h (in vitro): > 50 µM
Structure (SMILES): O=C(NO)c1ccc(CN(C2CC2)S(=O)(=O)c2c(F)c(Cl)c(F)c(Cl)c2F)cc1

IC50 at 72 h (in vitro): > 10 µM
Structure (SMILES): CC(C)N(Cc1ccc(C(=O)NO)cc1)S(=O)(=O)c1c(F)c(F)c(F)c(F)c1F

IC50 at 72 h (in vitro): > 30 µM
Structure (SMILES): CN(Cc1ccc(C(=O)NO)cc1)S(=O)(=O)c1c(F)c(F)c(F)c(F)c1F
